The nature of test [1]: Hemolysis of human erythrocytes after 30 mins by spectrophotometry. The format is ADME, cell-based, Erythrocyte. In short, it runs like this: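 Citrated human blood centrifuged (3,000 g, 10 min), erythrocytes washed in PBS pH 7.4 and made up as a 1.25% suspension. Suspension incubated with H2O2 (2.5 mM) and compound (50–300 µg/mL) 30 min at 37 °C, stopped on ice, centrifuged, read at 540 nm. Inhibition = (AH2O2 − Asample)/(AH2O2 − Anormal) × 100.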

Test [2] can be described thus: Antioxidant activity assessed as superoxide radical scavenging activity after 5 mins by spectrophotometry. The test is classed as functional. In outline: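 Superoxide generated by PMS/NADH reducing NBT, in 16 mM Tris-HCl pH 8.0 with […], 50 µM NBT, 10 µM PMS and compound (5–180 µg/mL). After 5 min at room temperature, formazan read at 560 nm; % scavenging versus control, EC50 from triplicates.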

Test [3] can be described thus: Antioxidant activity assessed as DPPH scavenging activity after 30 mins by UV-visible spectrophotometry. The format is functional. In outline:
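Methanolic compound solutions (5–180 µg/mL) mixed 1:1 by volume with 0.002% DPPH in methanol, shaken and kept in the dark 30 min. Absorbance read at 517 nm; % scavenging = (Acontrol − Asample)/Acontrol × 100. EC50 is the concentration scavenging 50% of radicals; mean of three experiments.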
Background: DPPH is a stable violet radical that fades when it is reduced.

The nature of test [4]: Antioxidant activity assessed as inhibition of lipid peroxidation activity after 15 mins by MDA assay. The test is classed as functional. In short, it runs like this: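 Egg yolk diluted 1:1 in PBS (0.1 M, pH 7.45) served as substrate. Compound (50–300 µg/mL) was added with FeSO4 (25 mM stock) and incubated 15 min at 37 °C. Reaction stopped with 20% TCA plus 0.8% thiobarbituric acid, then heated 15 min at 100 °C. MDA adduct read at 532 nm; % inhibition versus control, EC50 from triplicates.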

In test [5] the test system is THP-1. The experiment in a line: Antiinflammatory activity in human THP1 cells assessed as inhibition of PMA-induced IL-1beta secretion preincubated for 1 hr prior PMA-challenge measured after 48 hrs by ELISA. The test is classed as functional, cell-based. In outline:
(§1)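 THP1 cells at 2 x 10^5 cells/mL were pretreated 1 h with 5, 10 and 20 µM compound, then stimulated with 10 ng/mL PMA for 48 h. Supernatant IL-1β or MCP-1 was measured by ELISA at 450 nm (corrected at 570 nm) and quantified from a standard curve. Percent inhibition was taken versus control and IC50 derived, reported as mean ± SD of three independent experiments.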
Background: An ELISA detects its analyte on a solid surface through an enzyme-linked reagent.

Test [6] concerns THP-1. Kind of test: Antiinflammatory activity in human THP1 cells assessed as inhibition of PMA-induced MCP-1 secretion preincubated for 1 hr prior PMA-challenge measured after 48 hrs by ELISA. The test is classed as functional, cell-based. In short, it runs like this:
as §1

Test [7] has as its system THP-1. The experiment in a line: Antiinflammatory activity against PMA-stimulated human THP1 cells assessed as IL-1beta levels after 48 hrs by ELISA (reference value: 172 +/- 0.71 pg/ml). The test is classed as functional.
Test [8] has as its system THP-1. Kind of test: Antiinflammatory activity against PMA-stimulated human THP1 cells assessed as MCP-1 levels after 48 hrs by ELISA (reference value: 3521.63 +/- 79.78 pg/ml). The format is functional.
Setting [9] is: Homo sapiens, Erythrocyte, 0.5 h, read-out: EC50.

Converted amounts (≈) assume the structure as drawn. Bounds are passed on as bounds.

Experimental findings from ChEMBL document CHEMBL2407011, “Novel 2-(2,4-dioxo-1,3-thiazolidin-5-yl)acetamides as antioxidant and/or anti-inflammatory compounds” (Eur J Med Chem, 2013) are described below.

One may read the EC50 as the concentration at which the effect is half-maximal. What is called IC50 is the concentration at which inhibition is half-maximal.

Consider `O=C(CC1SC(=O)NC1=O)Nc1nc(-c2ccc(F)cc2)cs1` (stereo not given), for which the EC50 entry in test [1] (erythrocyte) was “Not Active”; in test [2] it was “Not Active”; in test [3], 52.69 µg/mL (≈ 150 µM); in test [4] it was “Not Active”. Besides, the results for the 50% inhibitory concentration (IC50) in the test with THP-1 [5] and with THP-1 [6] were above 50 µM and 17.6 µM, respectively.

In the case of `O=C(CC1SC(=O)NC1=O)Nc1nc(-c2ccc(Br)cc2)cs1` (stereo not given), the EC50 result is “Not Active” in test [1] (erythrocyte), “Not Active” in test [2], 49.71 µg/mL (≈ 121 µM) in test [3] and “Not Active” in test [4]. Also, the 50% inhibitory concentration (IC50) in the test with THP-1 [5] turned out to be 33.1 µM; with THP-1 [6], 49.1 µM.

For `O=C(CC1SC(=O)NC1=O)Nc1nc(-c2ccc(I)cc2)cs1` (stereo not given), the EC50 result in test [1] (erythrocyte) and in test [3] was “Not Active” throughout. The IC50 was above 50 µM in the test on THP-1 [5] and 31.7 µM in the test on THP-1 [6].

Consider `O=C(CC1SC(=O)NC1=O)Nc1nc(-c2ccccc2Cl)cs1` (stereo not given), for which the EC50 entry in test [3] is given as “Not Active”. Also, the values for the IC50 with THP-1 [5] and with THP-1 [6] were 18.2 µM and 26.5 µM, respectively.

Turning to `O=C(CC1SC(=O)NC1=O)Nc1nc(-c2cccc(Cl)c2)cs1` (stereo not given), the EC50 result in test [3] is given as “Not Active”. The IC50 in the test with THP-1 [5] was found to be 23.4 µM; in the test with THP-1 [6], 34.2 µM.

For the compound `Cc1ccccc1-c1csc(NC(=O)CC2SC(=O)NC2=O)n1` (stereo not given), the EC50 result in test [3] is “Not Active”. Besides, the half-maximal inhibitory concentration (IC50) amounted to 7.66 µM in the test with THP-1 [5] and 18.8 µM with THP-1 [6].

As to `Cc1cccc(-c2csc(NC(=O)CC3SC(=O)NC3=O)n2)c1` (stereo not given), the values for the EC50 result in test [1] (erythrocyte), in test [2] and in test [3] were “Not Active”, “Not Active” and 90.16 µg/mL (≈ 260 µM), respectively. Also, the IC50 with THP-1 [5] was determined as 11.7 µM; in the test with THP-1 [6], 18.9 µM.

On to `O=C(CC1SC(=O)NC1=O)Nc1nc(-c2ccccc2F)cs1` (stereo not given), for which the 50% effective concentration (EC50) result in test [1] (erythrocyte) was “Not Active”; in test [2], “Not Active”; in test [3], 82.5 µg/mL (≈ 235 µM); in test [4], “Not Active”. The IC50 with THP-1 [5] was above 50 µM; with THP-1 [6], 16.7 µM.

For `COc1ccccc1-c1csc(NC(=O)CC2SC(=O)NC2=O)n1` (stereo not given), the half-maximal effective concentration (EC50) in test [1] (setting [9]) came out at 96.6 µg/mL (≈ 266 µM); in test [2], 79.94 µg/mL (≈ 220 µM); in test [3] it was 58.68 µg/mL (≈ 161 µM); in test [4], 131.79 µg/mL (≈ 363 µM). The IC50 in the test with THP-1 [5] is 7.23 µM; in the test with THP-1 [6], above 50 µM.

Consider `O=C(CC1SC(=O)NC1=O)Nc1nc2ccccc2s1` (stereo not given), for which the EC50 in test [1] (setting [9]) came out at 107 µg/mL (≈ 349 µM); in test [2] it was 101.18 µg/mL (≈ 329 µM); in test [3], 52.18 µg/mL (≈ 170 µM); in test [4] it was 149.7 µg/mL (≈ 487 µM). Further, the figures for the IC50 with THP-1 [5] and in the test on THP-1 [6] were above 50 µM and 20.8 µM, respectively.

`O=C(CC1SC(=O)NC1=O)Nc1nc2ccc([N+](=O)[O-])cc2s1` (stereo not given): the concentration giving a half-maximal response (EC50) entry is “Not Active” in test [1] (erythrocyte), “Not Active” in test [2], 39.76 µg/mL (≈ 113 µM) in test [3] and “Not Active” in test [4]. Besides, the IC50 in the test with THP-1 [5] was determined as 6.83 µM; in the test with THP-1 [6], 20.3 µM.

Take `COc1ccc2nc(NC(=O)CC3SC(=O)NC3=O)sc2c1` (stereo not given): the 50% effective concentration (EC50) result in test [1] (erythrocyte) was “Not Active”; in test [2], “Not Active”; in test [3], 51.82 µg/mL (≈ 154 µM); in test [4] it was “Not Active”. Besides, the IC50 came out at 7.03 µM with THP-1 [5] and 39.6 µM in the test with THP-1 [6].

Turning to `CCOc1ccc2nc(NC(=O)CC3SC(=O)NC3=O)sc2c1` (stereo not given), the EC50 result in test [1] (erythrocyte) is “Not Active”; in test [2], “Not Active”; in test [3], 62.9 µg/mL (≈ 179 µM); in test [4], “Not Active”. Besides, the IC50 in the test with THP-1 [5] was above 50 µM; in the test on THP-1 [6], 63.1 µM.

In the case of `O=C(CC1SC(=O)NC1=O)Nc1nc(-c2ccccc2)cs1` (stereo not given), the EC50 result in test [3] is listed as “Not Active”. Further, the IC50 amounted to 9.6 µM with THP-1 [5] and 30.4 µM with THP-1 [6].

Turning to `O=C(CC1SC(=O)NC1=O)Nc1nc(-c2ccc(Cl)cc2)cs1` (stereo not given), in test [3], the EC50 result was “Not Active”. The IC50 in the test on THP-1 [5] was 16.3 µM; with THP-1 [6] it was above 50 µM.

As for `O=C1O[C@H]([C@@H](O)CO)C(O)=C1O` [ASCORBIC ACID], the EC50 in test [1] (setting [9]) was 96.6 µg/mL (≈ 549 µM); in test [2], 21.01 µg/mL (≈ 119 µM); in test [3], 40.28 µg/mL (≈ 229 µM); in test [4] it was 139.97 µg/mL (≈ 795 µM).

In the case of `O=c1cc(-c2ccc(O)c(O)c2)oc2cc(O)cc(O)c12` [LUTEOLIN], the concentration giving a half-maximal response (EC50) in test [1] (setting [9]) is 107 µg/mL (≈ 375 µM); in test [2], 31.01 µg/mL (≈ 108 µM); in test [3] it was 44.18 µg/mL (≈ 154 µM); in test [4] it was 149.7 µg/mL (≈ 523 µM).

Take `CCc1ccc(CCOc2ccc(CC3SC(=O)NC3=O)cc2)nc1` (stereo not given) [PIOGLITAZONE]: the values for the Activity in the test with THP-1 [7] and in the test on THP-1 [8] were 165 pg/mL and 2588.33 pg/mL, respectively. Moreover, the values for the half-maximal inhibitory concentration (IC50) with THP-1 [5] and in the test on THP-1 [6] were above 50 µM and 18.8 µM, respectively.

For the compound `CN1C(C(=O)Nc2ccccn2)=C(O)c2ccccc2S1(=O)=O` [PIROXICAM], the IC50 with THP-1 [5] worked out at 21.3 µM.
